Measured values collected from several papers.
Lines come from different studies, so protocols differ.
MAP2K5: Dual specificity mitogen-activated protein kinase kinase 5 (MAP2K5, Homo sapiens, UniProt Q13163)

SMILES | target | observed | action | method | tested at | endpoint | result
Nc1ncc(-c2nc(N3CCOCC3)nc(N3CCOCC3)n2)c(C(F)F)n1 | MAP2K5 | binding | – | competition with immobilised ligand | 10 µM | remaining binding | 39%
Cc1nn(C)cc1-c1nc2c(N3CCN(Cc4ccc(Cl)cc4)CC3)c(Cl)cnc2[nH]1 | MAP2K5 | binding | – | competition with immobilised ligand | 1 µM | remaining binding | 58%
COc1ncccc1-c1cnn2ccc(N3CCN(C(=O)OC(C)C)CC3)nc12 | Peripheral plasma membrane protein CASK (CASK, Homo sapiens, UniProt O14936) | binding | – | competition with immobilised ligand | 1 µM | remaining binding | 93%
CN1CC[C@@]2(C)c3cc(OC(=O)Nc4ccccc4)ccc3N(C)[C@@H]12 | Muscarinic acetylcholine receptor M5 (CHRM5, Homo sapiens, UniProt P08912) | ligand displacement | – | radioligand | 10 µM | inhibition | 6.5%
CO[C@H]1/C=C/O[C@@]2(C)Oc3c(C)c(O)c4c(O)c(c(/C=N/N5CCN(C6CCCC6)CC5)c(O)c4c3C2=O)NC(=O)/C(C)=C\C=C\[C@H](C)[C@H](O)[C@@H](C)[C@@H](O)[C@@H](C)[C@H](OC(C)=O)[C@@H]1C | dppA (Mycobacterium tuberculosis, UniProt I6X811) | thermal stability | – | – | 100 µM | ΔTm | > 1.5 °C
CCN(CC)CCCC[C@H](NC(=O)[C@H](CC(C)C)NC(=O)[C@H](C)NC(=O)[C@H](Cc1ccccc1)NC(=O)c1ccc(C(C)(C)C)cc1)C(=O)N[C@@H](CO)C(=O)OC | Melanocortin receptor 4 (MC4R, Homo sapiens, UniProt P32245) | ligand displacement | – | radioligand | 10 µM | remaining binding | 84%
Sc1ncnc2nc[nH]c12 | Replicase polyprotein 1a, main protease (Severe acute respiratory syndrome-related coronavirus, UniProt P0C6U8) | enzyme activity | inhibitor | – | 200 µM | remaining activity | 49%
C#Cc1n[nH]c2c(-c3cn(C(C)c4ccccn4)c(=O)[nH]c3=O)cc(F)cc12 (centres unmarked) | Fibroblast growth factor receptor 1 (FGFR1, Homo sapiens, UniProt P11362) | enzyme activity | inhibitor | – | 1 µM | inhibition | 3.8%
